# Results: ChEMBL document CHEMBL5058577, “EUbOPEN Chemogenomics Library 2 (Multiplex)” (2022)
# Test system: HEK-293T
# Assay: Multiplex assay against HEK293T
# Format: toxicity, cell-based
# Settings: human
# In short: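 Cells stained live at seeding with Hoechst33342, BioTracker Green Microtubule Cytoskeleton Dye, MitoTracker Red and Annexin V Alexa Fluor 680 were imaged on a CQ1 microscope at 37°C and 5% CO2 after compound addition. Their classification by CellPathfinder machine-learning gating ran from Hoechst high-intensity objects versus normal cells, to healthy, pyknosed or fragmented nuclei among normal cells, to mitotic or apoptotic among pyknosed cells. Tubulin, mitochondrial-mass and membrane-permeability phenotypes are per cents of healthy-nucleus cells.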
# [1] = 12 h, 1 µM, compound concentration 1 uM, replicate 1
# [2] = 12 h, 1 µM, compound concentration 1 uM, replicate 2
# [3] = 12 h, 10 µM, compound concentration 10 uM, replicate 1
# [4] = 12 h, 10 µM, compound concentration 10 uM, replicate 2
# [5] = 24 h, 1 µM, compound concentration 1 uM, replicate 1
# [6] = 24 h, 1 µM, compound concentration 1 uM, replicate 2
# [7] = 24 h, 10 µM, compound concentration 10 uM, replicate 1
# [8] = 24 h, 10 µM, compound concentration 10 uM, replicate 2
# [9] = 48 h, 1 µM, compound concentration 1 uM, replicate 1
# [10] = 48 h, 1 µM, compound concentration 1 uM, replicate 2
# [11] = 48 h, 10 µM, compound concentration 10 uM, replicate 1
# [12] = 48 h, 10 µM, compound concentration 10 uM, replicate 2
smiles,measurement,setting,value
CC(=O)Nc1cccc2c1c(Sc1ccc(Cl)cc1)c(C)n2CC(=O)O [AZD1981],Population Apoptotic (%),[1],37%
same,Population Fragmented Nuclei (%),[1],6%
same,Population Healthy Nuclei (%),[1],81%
same,Population Hoechst High Intensity Objects (%),[1],6%
same,Population Membrane Permeable-Phenotype (%),[1],0%
same,Population Mitochondria Different-Phenotype (%),[1],46%
same,Population Mitotic Cells (%),[1],62%
same,Population Normal (%),[1],93%
same,Population Pyknosed Nuclei (%),[1],11%
same,Population Tubulin-Different-Phenotype (%),[1],28%
same,Total Cell Count,[1],405
same,Population Apoptotic (%),[2],60%
same,Population Fragmented Nuclei (%),[2],5%
same,Population Healthy Nuclei (%),[2],80%
same,Population Hoechst High Intensity Objects (%),[2],8%
same,Population Mitochondria Different-Phenotype (%),[2],57%
same,Population Mitotic Cells (%),[2],40%
same,Population Normal (%),[2],91%
same,Population Pyknosed Nuclei (%),[2],13%
same,Population Tubulin-Different-Phenotype (%),[2],18%
same,Total Cell Count,[2],314
same,Population Apoptotic (%),[3],38%
same,Population Fragmented Nuclei (%),[3],8%
same,Population Healthy Nuclei (%),[3],78%
same,Population Hoechst High Intensity Objects (%),[3],7%
same,Population Membrane Permeable-Phenotype (%),[3],0%
same,Population Mitochondria Different-Phenotype (%),[3],44%
same,Population Mitotic Cells (%),[3],61%
same,Population Normal (%),[3],92%
same,Population Pyknosed Nuclei (%),[3],12%
same,Population Tubulin-Different-Phenotype (%),[3],29%
same,Total Cell Count,[3],403
same,Population Apoptotic (%),[4],60%
same,Population Fragmented Nuclei (%),[4],6%
same,Population Healthy Nuclei (%),[4],77%
same,Population Hoechst High Intensity Objects (%),[4],15%
same,Population Mitochondria Different-Phenotype (%),[4],60%
same,Population Mitotic Cells (%),[4],39%
same,Population Normal (%),[4],84%
same,Population Pyknosed Nuclei (%),[4],15%
same,Population Tubulin-Different-Phenotype (%),[4],26%
same,Total Cell Count,[4],318
same,Population Apoptotic (%),[5],20%
same,Population Fragmented Nuclei (%),[5],9%
same,Population Healthy Nuclei (%),[5],80%
same,Population Hoechst High Intensity Objects (%),[5],2%
same,Population Membrane Permeable-Phenotype (%),[5],0%
same,Population Mitochondria Different-Phenotype (%),[5],33%
same,Population Mitotic Cells (%),[5],79%
same,Population Normal (%),[5],97%
same,Population Pyknosed Nuclei (%),[5],9%
same,Population Tubulin-Different-Phenotype (%),[5],23%
same,Total Cell Count,[5],568
same,Population Apoptotic (%),[6],54%
same,Population Fragmented Nuclei (%),[6],7%
same,Population Hoechst High Intensity Objects (%),[6],9%
same,Population Mitochondria Different-Phenotype (%),[6],42%
same,Population Mitotic Cells (%),[6],45%
same,Population Normal (%),[6],90%
same,Population Pyknosed Nuclei (%),[6],11%
same,Population Tubulin-Different-Phenotype (%),[6],16%
same,Total Cell Count,[6],398
same,Population Apoptotic (%),[7],40%
same,Population Fragmented Nuclei (%),[7],7%
same,Population Healthy Nuclei (%),[7],79%
same,Population Hoechst High Intensity Objects (%),[7],4%
same,Population Membrane Permeable-Phenotype (%),[7],0%
same,Population Mitochondria Different-Phenotype (%),[7],28%
same,Population Mitotic Cells (%),[7],59%
same,Population Normal (%),[7],95%
same,Population Pyknosed Nuclei (%),[7],13%
same,Population Tubulin-Different-Phenotype (%),[7],25%
same,Total Cell Count,[7],526
same,Population Apoptotic (%),[8],59%
same,Population Fragmented Nuclei (%),[8],8%
same,Population Healthy Nuclei (%),[8],81%
same,Population Hoechst High Intensity Objects (%),[8],12%
same,Population Mitochondria Different-Phenotype (%),[8],45%
same,Population Mitotic Cells (%),[8],40%
same,Population Normal (%),[8],87%
same,Population Pyknosed Nuclei (%),[8],9%
same,Population Tubulin-Different-Phenotype (%),[8],19%
same,Total Cell Count,[8],387
same,Population Apoptotic (%),[9],21%
same,Population Fragmented Nuclei (%),[9],15%
same,Population Healthy Nuclei (%),[9],78%
same,Population Hoechst High Intensity Objects (%),[9],1%
same,Population Membrane Permeable-Phenotype (%),[9],1%
same,Population Mitochondria Different-Phenotype (%),[9],18%
same,Population Mitotic Cells (%),[9],78%
same,Population Normal (%),[9],98%
same,Population Pyknosed Nuclei (%),[9],6%
same,Population Tubulin-Different-Phenotype (%),[9],10%
same,Total Cell Count,[9],908
same,Population Apoptotic (%),[10],38%
same,Population Fragmented Nuclei (%),[10],13%
same,Population Healthy Nuclei (%),[10],79%
same,Population Hoechst High Intensity Objects (%),[10],3%
same,Population Mitochondria Different-Phenotype (%),[10],20%
same,Population Mitotic Cells (%),[10],61%
same,Population Normal (%),[10],96%
same,Population Tubulin-Different-Phenotype (%),[10],12%
same,Total Cell Count,[10],570
same,Population Apoptotic (%),[11],37%
same,Population Fragmented Nuclei (%),[11],14%
same,Population Healthy Nuclei (%),[11],78%
same,Population Hoechst High Intensity Objects (%),[11],2%
same,Population Membrane Permeable-Phenotype (%),[11],0%
same,Population Mitochondria Different-Phenotype (%),[11],18%
same,Population Mitotic Cells (%),[11],62%
same,Population Normal (%),[11],97%
same,Population Pyknosed Nuclei (%),[11],7%
same,Population Tubulin-Different-Phenotype (%),[11],11%
same,Total Cell Count,[11],751
same,Population Apoptotic (%),[12],33%
same,Population Fragmented Nuclei (%),[12],16%
same,Population Hoechst High Intensity Objects (%),[12],4%
same,Population Mitochondria Different-Phenotype (%),[12],26%
same,Population Mitotic Cells (%),[12],66%
same,Population Normal (%),[12],95%
same,Population Pyknosed Nuclei (%),[12],5%
same,Total Cell Count,[12],556
